Measurements as given in ChEMBL document CHEMBL3352165 (Eur J Med Chem, 2014).
Activity calls are given as the source filed them. The calls are words filed in the database; no cut-off is given here.

Tests used:
[1] = target: T1, Receptor tyrosine-protein kinase erbB-2 (Homo sapiens, UniProt P04626); conditions: BT-474, 0.001 to 10 uM
BT-474 [2] = experiment: Induction of apoptosis in human BT474 cells at 10 uM incubated for 12 hrs by propidium iodide staining based flow cytometry (reference value: 1%); type: functional
[3] = target: Platelet-derived growth factor receptor beta (Homo sapiens, UniProt P09619); experiment: Inhibition of PDGFRbeta phosphorylation (unknown origin) expressed in human U87MG cells at 0.001 to 1 uM incubated for 2 hrs by Western blot method; conditions: U-87MG ATCC
Chain of Platelet-derived growth factor receptor beta (P09619 whole entry): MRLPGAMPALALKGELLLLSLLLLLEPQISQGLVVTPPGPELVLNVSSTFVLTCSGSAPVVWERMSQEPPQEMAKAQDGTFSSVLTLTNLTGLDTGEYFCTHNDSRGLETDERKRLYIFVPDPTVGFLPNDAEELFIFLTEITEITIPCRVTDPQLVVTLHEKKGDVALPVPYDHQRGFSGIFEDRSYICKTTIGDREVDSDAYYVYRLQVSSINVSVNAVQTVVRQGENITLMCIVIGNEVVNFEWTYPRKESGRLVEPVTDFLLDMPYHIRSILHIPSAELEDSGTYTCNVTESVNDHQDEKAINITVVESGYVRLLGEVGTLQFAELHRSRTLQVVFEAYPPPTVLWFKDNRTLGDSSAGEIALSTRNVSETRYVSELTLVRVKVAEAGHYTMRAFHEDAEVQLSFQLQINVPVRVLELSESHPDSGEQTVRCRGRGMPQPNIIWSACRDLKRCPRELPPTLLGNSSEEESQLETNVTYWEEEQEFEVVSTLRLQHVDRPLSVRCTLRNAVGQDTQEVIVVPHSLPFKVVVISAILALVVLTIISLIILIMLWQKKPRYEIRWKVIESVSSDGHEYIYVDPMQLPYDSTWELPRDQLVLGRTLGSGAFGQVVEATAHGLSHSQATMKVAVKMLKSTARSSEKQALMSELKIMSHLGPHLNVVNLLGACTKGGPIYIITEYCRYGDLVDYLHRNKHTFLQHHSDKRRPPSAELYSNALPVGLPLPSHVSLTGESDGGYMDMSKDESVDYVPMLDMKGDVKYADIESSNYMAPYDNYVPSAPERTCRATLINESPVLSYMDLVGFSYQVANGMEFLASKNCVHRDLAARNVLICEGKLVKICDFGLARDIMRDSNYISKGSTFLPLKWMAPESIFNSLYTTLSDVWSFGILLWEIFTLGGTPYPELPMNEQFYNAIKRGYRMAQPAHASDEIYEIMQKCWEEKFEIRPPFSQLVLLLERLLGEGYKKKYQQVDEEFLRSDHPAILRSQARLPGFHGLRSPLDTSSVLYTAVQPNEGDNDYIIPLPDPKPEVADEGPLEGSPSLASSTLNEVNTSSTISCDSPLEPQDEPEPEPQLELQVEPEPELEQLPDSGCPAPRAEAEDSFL

A-431 = experiment: Cytotoxicity against human A431 cells assessed as inhibition of cell growth after 72 hrs by sulforhodamine B assay; type: functional, cell-based; conditions: A-431, 72 h
How it was run: (§1)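 Cells grown in RPMI-1640 with 5% FBS and plated at 5.0×10^4/ml. Next day exposed to 0.5–5000 ng/ml for 3 days. Survival read by sulforhodamine B staining. IC50 taken from growth curves; mean of at least three determinations.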

[4] = target: T1, Receptor tyrosine-protein kinase erbB-2; conditions: BT-474, 0.001 to 10 uM; remark: listed apart in the source
BT-474 [5] = experiment: Induction of apoptosis in human BT474 cells at 0.1 uM incubated for 12 hrs by propidium iodide staining based flow cytometry (reference value: 1%); type: functional
BT-474 [6] = experiment: Induction of apoptosis in human BT474 cells at 0.01 uM incubated for 12 hrs by propidium iodide staining based flow cytometry (reference value: 1%); type: functional
Mus musculus [7] = experiment: Toxicity in human Calu3 cells xenografted BALB/cA mouse assessed as body weight loss at 200 mg/kg, po measured every other day for 21 days; type: organism-based, Calu-3; parameters: dose 200 mg/kg, route oral; conditions: in vivo, 504 h
How it was run: (§2)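 Female BALB/cA nude mice, 6–7 weeks old, implanted s.c. on the mid-right flank with 2×10^6 Calu-3 cells in 0.2 ml PBS. At 60–150 mm³ tumour volume, mice randomised into six per treatment group (twelve vehicle controls). Oral dosing in 0.5% CMC aqueous solution with 0.1% Tween-80. Body weight recorded every other day for 21 d.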

MDA-MB-453 = experiment: cells; conditions: Homo sapiens, MDA-MB-453, 72 h
BT-474 [8] = experiment: Induction of cell cycle arrest in human BT474 cells assessed as accumulation at S phase at 10 uM incubated for 12 hrs by propidium iodide staining based flow cytometry (reference value: 19%); type: functional
MRC5 = experiment: cells; conditions: Homo sapiens, MRC5, 72 h
Mus musculus [9] = experiment: Toxicity in human Calu3 cells xenografted BALB/cA mouse assessed as body weight loss at 100 mg/kg, po measured every other day for 21 days; type: organism-based, Calu-3; parameters: dose 100 mg/kg, route oral; conditions: in vivo, 504 h
How it was run: as §2

BT-474 [10] = experiment: Induction of cell cycle arrest in human BT474 cells assessed as accumulation at S phase at 0.1 uM incubated for 12 hrs by propidium iodide staining based flow cytometry (reference value: 19%); type: functional
[11] = target: Mast/stem cell growth factor receptor Kit (Homo sapiens, UniProt P10721); experiment: Inhibition of c-KIT phosphorylation (unknown origin) expressed in human NCI-H526 cells at 0.001 to 1 uM incubated for 2 hrs by Western blot method
Chain of Mast/stem cell growth factor receptor Kit (P10721 whole entry): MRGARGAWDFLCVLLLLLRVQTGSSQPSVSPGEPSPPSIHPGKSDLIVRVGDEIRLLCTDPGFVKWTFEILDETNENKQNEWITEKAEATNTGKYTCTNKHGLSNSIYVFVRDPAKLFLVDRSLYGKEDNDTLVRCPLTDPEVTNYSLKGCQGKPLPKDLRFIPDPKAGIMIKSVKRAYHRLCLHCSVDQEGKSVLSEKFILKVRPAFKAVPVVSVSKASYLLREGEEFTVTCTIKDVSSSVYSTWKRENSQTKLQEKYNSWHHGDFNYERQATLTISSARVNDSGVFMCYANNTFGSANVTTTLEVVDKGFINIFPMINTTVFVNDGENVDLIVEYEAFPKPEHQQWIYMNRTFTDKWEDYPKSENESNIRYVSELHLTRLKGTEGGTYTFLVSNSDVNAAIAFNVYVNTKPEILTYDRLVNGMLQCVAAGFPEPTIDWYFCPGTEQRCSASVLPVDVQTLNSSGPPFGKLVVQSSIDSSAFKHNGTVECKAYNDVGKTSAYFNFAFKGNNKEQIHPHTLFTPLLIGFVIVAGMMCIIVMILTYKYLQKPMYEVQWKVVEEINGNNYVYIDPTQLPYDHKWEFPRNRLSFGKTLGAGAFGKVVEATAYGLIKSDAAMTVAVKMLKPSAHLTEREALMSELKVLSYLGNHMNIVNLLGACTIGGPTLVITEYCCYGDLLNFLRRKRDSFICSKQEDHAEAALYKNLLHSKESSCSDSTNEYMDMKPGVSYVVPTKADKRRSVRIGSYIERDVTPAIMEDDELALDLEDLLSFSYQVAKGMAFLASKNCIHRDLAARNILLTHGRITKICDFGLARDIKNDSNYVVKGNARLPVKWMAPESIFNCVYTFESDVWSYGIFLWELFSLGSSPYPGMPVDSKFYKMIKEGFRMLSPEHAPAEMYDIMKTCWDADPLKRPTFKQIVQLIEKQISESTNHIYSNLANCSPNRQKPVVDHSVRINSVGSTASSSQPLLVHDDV

BT-474 [12] = experiment: Induction of cell cycle arrest in human BT474 cells assessed as accumulation at G1 phase at 1 uM incubated for 12 hrs by propidium iodide staining based flow cytometry (reference value: 67%); type: functional
BT-474 [13] = experiment: Induction of apoptosis in human BT474 cells at 0.001 uM incubated for 12 hrs by propidium iodide staining based flow cytometry (reference value: 1%); type: functional
BT-474 [14] = experiment: Induction of cell cycle arrest in human BT474 cells assessed as accumulation at G2/M phase at 0.001 uM incubated for 12 hrs by propidium iodide staining based flow cytometry (reference value: 14%); type: functional
BT-474 [15] = experiment: Induction of cell cycle arrest in human BT474 cells assessed as accumulation at G1 phase at 0.1 uM incubated for 12 hrs by propidium iodide staining based flow cytometry (reference value: 67%); type: functional
BT-474 [16] = experiment: Induction of cell cycle arrest in human BT474 cells assessed as accumulation at G2/M phase at 0.01 uM incubated for 12 hrs by propidium iodide staining based flow cytometry (reference value: 14%); type: functional
BT-474 [17] = experiment: Induction of cell cycle arrest in human BT474 cells assessed as accumulation at G2/M phase at 10 uM incubated for 12 hrs by propidium iodide staining based flow cytometry (reference value: 14%); type: functional
[18] = target: Vascular endothelial growth factor receptor 2 (Homo sapiens, UniProt P35968); experiment: Inhibition of KDR phosphorylation (unknown origin) expressed in human HUVEC at 0.001 to 1 uM incubated for 2 hrs by Western blot method
Chain of Vascular endothelial growth factor receptor 2 (P35968 whole entry): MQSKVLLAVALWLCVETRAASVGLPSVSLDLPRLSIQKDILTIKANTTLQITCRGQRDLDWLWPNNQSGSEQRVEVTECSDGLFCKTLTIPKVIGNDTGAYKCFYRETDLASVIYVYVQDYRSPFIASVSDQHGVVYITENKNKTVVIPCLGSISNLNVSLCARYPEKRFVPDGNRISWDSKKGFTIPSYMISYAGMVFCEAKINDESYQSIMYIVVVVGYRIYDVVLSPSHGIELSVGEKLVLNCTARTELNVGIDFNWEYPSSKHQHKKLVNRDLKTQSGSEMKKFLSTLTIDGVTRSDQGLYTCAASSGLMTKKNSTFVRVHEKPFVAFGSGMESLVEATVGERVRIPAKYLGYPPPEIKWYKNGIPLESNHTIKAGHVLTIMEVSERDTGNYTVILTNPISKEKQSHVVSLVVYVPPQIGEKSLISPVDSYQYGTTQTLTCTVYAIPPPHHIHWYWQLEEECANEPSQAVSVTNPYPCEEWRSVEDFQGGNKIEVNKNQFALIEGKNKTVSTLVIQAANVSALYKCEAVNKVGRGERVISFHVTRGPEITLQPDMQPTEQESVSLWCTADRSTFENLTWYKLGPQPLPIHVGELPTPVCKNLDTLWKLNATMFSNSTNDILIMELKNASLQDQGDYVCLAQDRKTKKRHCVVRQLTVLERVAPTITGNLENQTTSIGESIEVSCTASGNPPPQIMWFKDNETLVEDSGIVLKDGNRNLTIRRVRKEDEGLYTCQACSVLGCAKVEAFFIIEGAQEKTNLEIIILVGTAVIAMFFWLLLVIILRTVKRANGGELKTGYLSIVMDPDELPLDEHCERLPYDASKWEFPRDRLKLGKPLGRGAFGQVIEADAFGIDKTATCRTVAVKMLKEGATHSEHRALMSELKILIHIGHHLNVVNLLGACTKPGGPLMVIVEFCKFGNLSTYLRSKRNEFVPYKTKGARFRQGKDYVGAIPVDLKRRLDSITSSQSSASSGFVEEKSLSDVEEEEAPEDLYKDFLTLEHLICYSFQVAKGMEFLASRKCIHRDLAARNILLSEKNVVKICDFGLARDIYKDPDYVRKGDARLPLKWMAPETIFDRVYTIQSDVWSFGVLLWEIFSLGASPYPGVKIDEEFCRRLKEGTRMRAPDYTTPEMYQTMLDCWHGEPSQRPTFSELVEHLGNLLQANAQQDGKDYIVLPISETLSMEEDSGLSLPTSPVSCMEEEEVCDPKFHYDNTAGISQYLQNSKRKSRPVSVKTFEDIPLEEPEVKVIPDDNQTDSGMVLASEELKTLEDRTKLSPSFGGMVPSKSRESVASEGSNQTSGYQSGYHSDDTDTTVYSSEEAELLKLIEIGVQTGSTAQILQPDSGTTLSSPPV

[19] = target: T1, Receptor tyrosine-protein kinase erbB-2; conditions: BT-474, 0.001 to 10 uM; remark: listed apart in the source
BT-474 [20] = experiment: Cytotoxicity against human BT474 cells assessed as inhibition of cell growth after 72 hrs by sulforhodamine B assay; type: functional, cell-based; conditions: BT-474, 72 h
How it was run: as §1

[21] = Antitumor activity against human Calu3 cells xenografted in BALB/cA mouse assessed as tumor growth inhibition at 100 mg/kg, po; type: functional; conditions: Calu-3, read-out: TGI
How it was run: (§3)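 Female BALB/cA nude mice, 6–7 weeks old, implanted s.c. on midright side with 2×10^6 Calu-3 cells in 0.2 ml PBS. Grouped at 60–150 mm³ tumour volume (6 per treated group, 12 vehicle). Oral dosing in 0.5% CMC with 0.1% Tween-80. Caliper volume = L×W²×0.5; inhibition = (1 − T/C)×100% on relative tumour volume; weight tracked for 21 d.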

BT-474 [22] = experiment: Induction of cell cycle arrest in human BT474 cells assessed as accumulation at S phase at 0.001 uM incubated for 12 hrs by propidium iodide staining based flow cytometry (reference value: 19%); type: functional
[23] = Cytotoxicity against human SKBR3 cells assessed as inhibition of cell growth after 72 hrs by sulforhodamine B assay; type: functional, cell-based; conditions: SK-BR-3, 72 h
How it was run: as §1

BT-474 [24] = experiment: Induction of apoptosis in human BT474 cells at 1 uM incubated for 12 hrs by propidium iodide staining based flow cytometry (reference value: 1%); type: functional
[25] = Antitumor activity against human Calu3 cells xenografted in BALB/cA mouse assessed as tumor growth inhibition at 200 mg/kg, po; type: functional; conditions: Calu-3, read-out: TGI
How it was run: as §3

MDA-MB-231 = experiment: cells; conditions: Homo sapiens, MDA-MB-231, 72 h
BT-474 [26] = experiment: Induction of cell cycle arrest in human BT474 cells assessed as accumulation at G1 phase at 0.001 uM incubated for 12 hrs by propidium iodide staining based flow cytometry (reference value: 67%); type: functional
NCI-H460 = experiment: cells; conditions: Homo sapiens, NCI-H460, 72 h
BT-474 [27] = experiment: Induction of cell cycle arrest in human BT474 cells assessed as accumulation at G1 phase at 0.01 uM incubated for 12 hrs by propidium iodide staining based flow cytometry (reference value: 67%); type: functional
MCF7 = experiment: Cytotoxicity against human MCF7 cells assessed as inhibition of cell growth after 72 hrs by sulforhodamine B assay; type: functional, cell-based; conditions: MCF7, 72 h
How it was run: as §1

BT-474 [28] = experiment: Induction of cell cycle arrest in human BT474 cells assessed as accumulation at G1 phase at 10 uM incubated for 12 hrs by propidium iodide staining based flow cytometry (reference value: 67%); type: functional
BT-474 [29] = experiment: Induction of cell cycle arrest in human BT474 cells assessed as accumulation at G2/M phase at 0.1 uM incubated for 12 hrs by propidium iodide staining based flow cytometry (reference value: 14%); type: functional
BT-474 [30] = experiment: Induction of cell cycle arrest in human BT474 cells assessed as accumulation at G2/M phase at 1 uM incubated for 12 hrs by propidium iodide staining based flow cytometry (reference value: 14%); type: functional
cells [31] = conditions: Homo sapiens, SK-OV-3, 72 h
cells [32] = conditions: Homo sapiens, Calu-3, 72 h
BT-474 [33] = experiment: Induction of cell cycle arrest in human BT474 cells assessed as accumulation at S phase at 1 uM incubated for 12 hrs by propidium iodide staining based flow cytometry (reference value: 19%); type: functional
BT-474 [34] = experiment: Induction of cell cycle arrest in human BT474 cells assessed as accumulation at S phase at 0.01 uM incubated for 12 hrs by propidium iodide staining based flow cytometry (reference value: 19%); type: functional

T1 sequence (P04626 whole entry): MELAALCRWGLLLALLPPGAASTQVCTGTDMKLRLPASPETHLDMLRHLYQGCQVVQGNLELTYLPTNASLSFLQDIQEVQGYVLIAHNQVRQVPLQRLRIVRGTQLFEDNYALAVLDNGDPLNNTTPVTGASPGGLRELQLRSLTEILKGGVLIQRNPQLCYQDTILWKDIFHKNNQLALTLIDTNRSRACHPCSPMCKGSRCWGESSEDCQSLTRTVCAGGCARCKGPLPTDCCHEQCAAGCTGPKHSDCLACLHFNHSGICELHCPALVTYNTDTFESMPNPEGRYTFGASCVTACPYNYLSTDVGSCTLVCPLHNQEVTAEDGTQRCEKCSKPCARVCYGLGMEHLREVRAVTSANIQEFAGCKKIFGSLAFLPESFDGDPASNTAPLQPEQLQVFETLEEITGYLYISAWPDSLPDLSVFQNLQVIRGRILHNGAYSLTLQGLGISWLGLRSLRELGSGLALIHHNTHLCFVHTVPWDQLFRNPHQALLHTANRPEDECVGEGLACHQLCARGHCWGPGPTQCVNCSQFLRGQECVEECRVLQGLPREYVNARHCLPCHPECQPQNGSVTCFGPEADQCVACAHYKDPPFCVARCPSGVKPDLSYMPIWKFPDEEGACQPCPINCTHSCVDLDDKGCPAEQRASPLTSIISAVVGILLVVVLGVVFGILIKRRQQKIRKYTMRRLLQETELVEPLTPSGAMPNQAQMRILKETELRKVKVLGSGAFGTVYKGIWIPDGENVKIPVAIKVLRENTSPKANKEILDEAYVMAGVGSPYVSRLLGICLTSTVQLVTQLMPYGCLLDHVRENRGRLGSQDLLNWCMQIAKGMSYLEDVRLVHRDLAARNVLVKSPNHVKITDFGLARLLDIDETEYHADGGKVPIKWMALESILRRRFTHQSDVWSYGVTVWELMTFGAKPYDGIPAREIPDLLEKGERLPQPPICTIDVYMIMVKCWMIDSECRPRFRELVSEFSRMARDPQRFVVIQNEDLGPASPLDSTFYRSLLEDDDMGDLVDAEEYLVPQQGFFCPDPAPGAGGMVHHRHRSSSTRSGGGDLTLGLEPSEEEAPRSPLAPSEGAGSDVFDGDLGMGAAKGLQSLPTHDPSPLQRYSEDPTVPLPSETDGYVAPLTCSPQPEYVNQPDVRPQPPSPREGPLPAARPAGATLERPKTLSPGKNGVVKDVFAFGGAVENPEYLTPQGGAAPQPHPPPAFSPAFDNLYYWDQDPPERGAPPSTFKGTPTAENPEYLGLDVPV

- inhibition [1]: Active
- inhibition [3]: inactive
- inhibition [4]: Active
- IC50 (MDA-MB-453): 0.19 µM
- inhibition [11]: inactive
- inhibition [18]: inactive
- inhibition [19]: Active
- IC50 (MDA-MB-231): > 100 µM
- IC50 (NCI-H460): > 100 µM
- IC50 (cells [31]): 0.59 µM
- IC50 (cells [32]): 0.23 µM
SMILES: CS(=O)(=O)CCNCc1ccc(-c2ccc3ncnc(Nc4ccc(OCc5cccc(F)c5)c(Cl)c4)c3c2)o1 [LAPATINIB]
- Activity (BT-474 [2]): 13%
- IC50 (A-431): 0.643 µM
- Activity (BT-474 [5]): 4%
- Activity (BT-474 [6]): 1%
- Activity (Mus musculus [7]): Non-toxic
- Activity (BT-474 [8]): 8%
- IC50 (MRC5): > 100 µM
- Activity (Mus musculus [9]): Non-toxic
- Activity (BT-474 [10]): 6%
- Activity (BT-474 [12]): 84%
- Activity (BT-474 [13]): 1%
- Activity (BT-474 [14]): 14%
- Activity (BT-474 [15]): 84%
- Activity (BT-474 [16]): 11%
- Activity (BT-474 [17]): 11%
- IC50 (BT-474 [20]): 0.0639 µM
- inhibition in vivo at 100 mg/kg [21]: 56%
- Activity (BT-474 [22]): 15%
- IC50 [23]: 0.0301 µM
- Activity (BT-474 [24]): 6%
- inhibition in vivo at 200 mg/kg [25]: 70%
- Activity (BT-474 [26]): 71%
- Activity (BT-474 [27]): 82%
- IC50 (MCF7): 8.47 µM
- Activity (BT-474 [28]): 81%
- Activity (BT-474 [29]): 10%
- Activity (BT-474 [30]): 10%
- Activity (BT-474 [33]): 6%
- Activity (BT-474 [34]): 7%
